This is a sample that favours compounds with a hit; in the whole collection about 2.8% have one here.
Mdm2 ligase inh: inhibitors of human Mdm2 E3 ubiquitin ligase; 0.11% of 210,000 active; signal enhancement, % at 5 µM; AID 1230; cell-based MDM2 ubiquitination luciferase reporter, 2 h; 0 = plate control, 100 = twice control, blank-subtracted; Q00987;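 active = signal enhancement of 30% or more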;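 note: luminescence tracks abundance of the self-degrading MDM2-luciferase fusion protein; higher signal means inhibition of MDM2 E3 ligase activity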
Target sequence (Q00987 whole entry, looked up, the tested form may be a part): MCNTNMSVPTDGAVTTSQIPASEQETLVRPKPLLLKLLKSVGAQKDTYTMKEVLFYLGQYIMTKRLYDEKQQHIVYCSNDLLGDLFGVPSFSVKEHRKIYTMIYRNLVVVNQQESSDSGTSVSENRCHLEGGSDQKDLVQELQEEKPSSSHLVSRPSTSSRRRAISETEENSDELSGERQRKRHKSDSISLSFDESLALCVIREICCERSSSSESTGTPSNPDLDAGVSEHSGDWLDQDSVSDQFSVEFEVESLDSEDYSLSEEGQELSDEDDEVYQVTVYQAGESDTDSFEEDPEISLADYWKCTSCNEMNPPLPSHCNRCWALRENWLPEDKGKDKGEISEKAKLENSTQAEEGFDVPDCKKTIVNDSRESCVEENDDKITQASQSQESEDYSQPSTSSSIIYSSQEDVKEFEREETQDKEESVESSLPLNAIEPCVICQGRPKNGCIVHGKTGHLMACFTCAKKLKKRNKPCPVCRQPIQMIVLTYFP
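Timing – 2 h compound exposure at 37 °C · Assay system – mammalian cells stably expressing self-ubiquitinating, self-degrading MDM2 E3–luciferase fusion · Amount – 2000 cells seeded into each well · Measure – % luminescence enhancement versus blank-corrected plate control mean · Measured by – SteadyLite luminescence, 15 min reagent step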
NPY1 pot ag: human NPY-Y1 potentiation or agonism, primary screen | NPY-Y1 expressing cells, potentiator/agonist activation | activation, % at 3.6 µM | 0.37% of 220,000 active | AID 1304; in the data active = activation above about 33%, passing the limit was not always enough;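 note: cells stimulated with NPY at EC10 then isoproterenol at EC100; 0% = low agonist plus stimulus and 100% = saturating agonist plus stimulus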
Measles CPE: protection of cells from measles virus; Measles virus-infected cells, CPE protection, absorbance; protection (pct of control), % at 4 µM; 1.5% of 140,000 active; AID 841; in the data active = protection mostly above about 24%, no sharp cut-off; inactive = mostly below about 26%
NPY2 pot ag: potentiators or agonists of human neuropeptide Y receptor Y2; P49146; cells expressing NPY-Y2, potentiator/agonist read-out; activation, % at 3.6 µM; 0.45% of 220,000 active; AID 1359; in the data active = activation above about 27%;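 note: cells stimulated with NPY near EC25 plus isoproterenol at EC100; 0% = vehicle plus submaximal agonist and 100% = vehicle plus saturating agonist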
NPY Y1 blocker: NPY-Y1 (human) receptor antagonism; HEK293-CNG Y1 cells, membrane potential fluorescence; NPY at EC95, then isoproterenol; P25929; AID 1040; 1% of 200,000 active; inhibition, % at 3.6 µM;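 active = inhibition above the campaign mean inhibition of all tested compounds plus 3 SD, cut at about 20% in these data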;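 note: 0% = DMSO wells given NPY plus isoproterenol and 100% = isoproterenol alone without NPY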
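Benchmarks – high control isoproterenol alone, low control NPY with isoproterenol · Material – HEK293 Y1/CNG channel cell line · Times – dye 3 h, compound 60 min room temperature, stimulation 45 min · Probe or stimulus – NPY (25 nM), isoproterenol (1 µM), Ro 20-1724 (25 µM) · Evaluation – % inhibition of NPY effect · Signal – fluorescence, membrane potential probe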
NPY-Y2 antag: NPY-Y2 (human) receptor antagonism; inhibition, % at 2.7 µM; 0.99% of 140,000 active; P49146; NPY-Y2 expressing cells, antagonist mode;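 note: 0% = vehicle with agonist challenge and 100% = reference antagonist with challenge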
NPY1 antag conf: human NPY-Y1 antagonism, confirmation. HEK293-CNG NPY-Y1, membrane potential fluorescence, cAMP; NPY challenge against isoproterenol-raised cAMP. inhibition, % at 3.6 µM. shares compounds with NPY Y1 blocker. 21% of 1,200 active. AID 1254; in the data active = inhibition above about 20%;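 note: 0% = vehicle with agonist plus stimulus and 100% = stimulus alone without agonist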
NPY2 antag ctr: counter-screen for NPY-Y1 antagonists: human NPY-Y2 antagonism; shares compounds with NPY Y1 blocker; HEK293 NPY-Y2 CNG membrane potential fluorescence; cells given NPY, then isoproterenol; inhibition, % at 3.6 µM; 28% of 1,200 active; AID 1255;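 note: 0% = DMSO with agonist challenge and 100% = reference antagonist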
An asterisk follows results filed as active; . = not tested or not shown; ! = a repeat was not active. Cut-off read from the data, not from the text of the source, unless noted: active = inhibition above about 17%; inactive = the rest.

SMILES	Mdm2 ligase inh	NPY1 pot ag	Measles CPE	NPY2 pot ag	NPY Y1 blocker	NPY-Y2 antag	NPY1 antag conf	NPY2 antag ctr
O=C(Cn1cnc2c(nnn2Cc2ccccc2)c1=O)N1CCCc2ccccc21	5	4	11	12	2	2	.	.
Cc1cccn2c(CN[C@@H]3CCCC[C@H]3c3ccccc3)c(C(=O)N3CCOCC3)nc12	-21	8	.	-6	26*	.	10	5
CCOC(=O)c1cc2ccccc2n1CCN(CC)CC	-17	-25	15	-28	25*	12	5	16
COc1ccc(C(CC(=O)O)NC(=O)c2sc3ccccc3c2Cl)cc1 (stereo unspecified)	-8	-72	4	-16	22*	11	12	12
CC(C)(C)n1nnnc1C(c1ccc(C(F)(F)F)cc1)N(Cc1ccccc1)Cc1ccco1 (stereo unspecified)	-37	-4	55	-5	47*	7	29*	11
CCOC(=O)C1(CC2CCCCO2)CCN(C2CCSCC2)CC1 (stereo unspecified)	-13	-2	.	-16	34*	.	10	9
CCc1cc2c(SCC(=O)Nc3cc(C)on3)ncnc2s1	-9	-18	.	-2	11	.	.	.
O=C(C[n+]1ccccc1)Nc1ccc(Oc2ccccc2)cc1	-1	1	.	-17	14	.	.	.
CC(=O)c1c(OC(=O)c2ccco2)c2ccccc2n1C	-15	-6	14	-8	1	4	.	.
O=[N+]([O-])c1cc(CN2CCCC2)ccc1Sc1ccc(Cl)cc1	0	26	.	20	6	.	.	.
N#Cc1c(Cl)cccc1Oc1ccc(S(=O)(=O)Nc2ccccc2)cc1	-5	2	.	6	.	.	.	.
N=c1n(Cc2ccccc2)c2ccccc2n1CC(O)c1ccccc1 (stereo unspecified)	-17	-24	4	-14	28*	16	9	16
COc1ccc2c(c1)c(C(O)CN1CCC(Cc3ccccc3)CC1)c(C)n2C (stereo unspecified)	-12	0	3	2	21*	12	10	10
COc1ccc(C(=O)n2nnc3ccccc32)cc1OC	1	-9	6	10	4	3	.	.
c1ccc(-c2cc3c(-n4cccc4)ncnc3o2)cc1	-7	-9	16	-23	21*	10	4	8
COc1ccc(C(C#N)c2ccc(=O)[nH]n2)cc1 (stereo unspecified)	2	6	.	0	0	.	.	.
Nc1ccccc1C(=O)NNC(=O)C(=O)/C=C(\O)c1ccccc1	-15	1	.	2	.	.	.	.
CSc1nsc(SCC(=O)N2CCN(c3ccccc3)CC2)n1	-23	-45	7	-35	29*	14	12	7
Cc1nc(SCc2cccc(Oc3ccccc3)c2)n[nH]1	-12	23	5	11	23*	3	6	34*
Cc1ccc(-n2cc(CN3CCN(Cc4nccn4C)CC3)c(-c3ccc(F)cc3)n2)cc1	3	-29	.	-26	31*	.	16	19*
COc1ccc([N+](=O)[O-])cc1N(CC(O)CN(CC(C)C)CC(C)C)S(=O)(=O)c1ccccc1 (stereo unspecified)	-14	-22	10	-13	69*	17	30*	14
CCOC(=O)N(C)OC(=O)Nc1ccc(Cl)c(Cl)c1	-24	-21	8	-4	-3	3	.	.
Cc1ccc(-c2csc(Nc3ccccc3)[n+]2CCc2ccccc2)cc1	-5	-21	.	-3	22*	.	6	18*

High-throughput results deposited in PubChem BioAssay by several laboratories.
